Data reported in ChEMBL document CHEMBL3352135, “Antiproliferative prenylated xanthones and benzophenones from the roots of Cudrania tricuspidata in HSC-T6 cells” (J Nat Prod, 2014).

Tests used:
[1] = Antiproliferative activity against rat HSC-T6 cells assessed as reduction in cell viability; type: functional, cell-based
How it was run: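 Immortalized rat hepatic stellate line HSC-T6. Viability was measured by a procedure from earlier work, and IC50 values were derived from it. Epigallocatechin-3-gallate was the positive control.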

[2] = Induction of apoptosis in rat HSC-T6 cells assessed as viable cells at 1 uM after 48 hrs using annexin-V/PI double staining by flow cytometry (reference value: 99.2 %); type: functional; details: HSC-T6, 48 h, read-out: Activity
[3] = Induction of apoptosis in rat HSC-T6 cells assessed as early apoptotic cells at 1 uM after 48 hrs using annexin-V/PI double staining by flow cytometry (reference value: 0.150 %); type: functional
[4] = Induction of apoptosis in rat HSC-T6 cells assessed as late apoptotic cells at 1 uM after 48 hrs using annexin-V/PI double staining by flow cytometry (reference value: 0.130 %); type: functional
[5] = Induction of apoptosis in rat HSC-T6 cells assessed as necrotic cells at 1 uM after 48 hrs using annexin-V/PI double staining by flow cytometry (reference value: 0.550 %); type: functional
[6] = Induction of apoptosis in rat HSC-T6 cells assessed as viable cells at 3 uM after 48 hrs using annexin-V/PI double staining by flow cytometry (reference value: 99.2 %); type: functional; details: HSC-T6, 48 h, read-out: Activity
[7] = Induction of apoptosis in rat HSC-T6 cells assessed as early apoptotic cells at 3 uM after 48 hrs using annexin-V/PI double staining by flow cytometry (reference value: 0.150 %); type: functional
[8] = Induction of apoptosis in rat HSC-T6 cells assessed as late apoptotic cells at 3 uM after 48 hrs using annexin-V/PI double staining by flow cytometry (reference value: 0.130 %); type: functional
[9] = Induction of apoptosis in rat HSC-T6 cells assessed as necrotic cells at 3 uM after 48 hrs using annexin-V/PI double staining by flow cytometry (reference value: 0.550 %); type: functional

Row | SMILES | IC50 [1] | other results
1 | CC1(C)C=Cc2c(cc(O)c3c(=O)c4c5c(ccc4oc23)OC(C)(C)C=C5)O1 | > 30 µM | –
2 | C=CC(C)(C)c1c(OC)c(CC=C(C)C)c2oc3cc(O)c(O)cc3c(=O)c2c1O | 9.7 µM | viability at 1 µM [2]: 80.8%; Activity [3]: 11.5%; Activity [4]: 2.54%; Activity [5]: 5.19%; viability at 3 µM [6]: 78.8%; Activity [7]: 8.76%; Activity [8]: 5.81%; Activity [9]: 6.67%
3 | C[C@@H]1Oc2cc3oc4c5c(c(O)cc4c(=O)c3c(O)c2C1(C)C)OC(C)(C)C=C5 | 15.9 µM | –
4 | COc1c2c(c3c(=O)c4ccc(O)c(O)c4oc3c1CC=C(C)C)O[C@H](C)C2(C)C | 14.8 µM | –
5 | COc1c2c(c3c(=O)c4cc(O)c(O)cc4oc3c1CC=C(C)C)O[C@@H](C)C2(C)C | 15.2 µM | –
6 | CC1(C)C=Cc2cc(C(=O)c3cccc(O)c3)c(O)c(O)c2O1 | 7.1 µM | –
7 | O=c1c2ccc(O)cc2oc2ccc(O)cc12 | > 30 µM | –
8 | COc1cc2oc3cc(O)cc(O)c3c(=O)c2cc1OC | > 30 µM | –
9 | CC(C)=CCc1c(O)cc(O)c2c(=O)c3cccc(O)c3oc12 | > 30 µM | –
10 | CC1Oc2cc(O)c3c(=O)c4ccc(O)c(O)c4oc3c2C1(C)C (centres undefined) | 13.1 µM | –
11 | COc1c(CC=C(C)C)c(O)c2c(=O)c3cc(O)c(O)cc3oc2c1CC=C(C)C [CUDRATRICUSXANTHONE K] | > 30 µM | –
12 | CC(C)=CCc1c(O)c(O)cc2c(=O)c3c(O)c4c(cc3oc12)OC(C)C4(C)C (centres undefined) [CUDRAXANTHONE M] | 10.4 µM | –
13 | O=C(O[C@@H]1Cc2c(O)cc(O)cc2O[C@@H]1c1cc(O)c(O)c(O)c1)c1cc(O)c(O)c(O)c1 [EPIGALOCATECHIN GALLATE] | 29.8 µM | –
14 | CC(C)=CCc1c(O)cc(O)c2c(=O)c3c(CC=C(C)C)c(O)ccc3oc12 [GERONTOXANTHONE H] | > 30 µM | –
15 | C=CC(C)(C)c1c(OC)cc(O)c2c(=O)c3ccc(O)c(O)c3oc12 [ISOCUDRANIAXANTHONE B] | 17.3 µM | –
16 | C=CC(C)(C)c1c(O)c(CC=C(C)C)c2oc3cc(O)c(O)cc3c(=O)c2c1O [MACLURAXANTHONE B] | 13.3 µM | –
